The text below walks through data of ChEMBL document CHEMBL4673370, “Modifications at C(5) of 2-(2-Pyrrolidinyl)-Substituted 1,4-Benzodioxane Elicit Potent α4β2 Nicotinic Acetylcholine Receptor Partial Agonism with High Selectivity over the α3β4 Subtype” (J Med Chem, 2020).

Chain of Neuronal acetylcholine receptor; alpha4/beta2 (Rattus norvegicus, UniProt P09483+P12390) (P09483 whole entry): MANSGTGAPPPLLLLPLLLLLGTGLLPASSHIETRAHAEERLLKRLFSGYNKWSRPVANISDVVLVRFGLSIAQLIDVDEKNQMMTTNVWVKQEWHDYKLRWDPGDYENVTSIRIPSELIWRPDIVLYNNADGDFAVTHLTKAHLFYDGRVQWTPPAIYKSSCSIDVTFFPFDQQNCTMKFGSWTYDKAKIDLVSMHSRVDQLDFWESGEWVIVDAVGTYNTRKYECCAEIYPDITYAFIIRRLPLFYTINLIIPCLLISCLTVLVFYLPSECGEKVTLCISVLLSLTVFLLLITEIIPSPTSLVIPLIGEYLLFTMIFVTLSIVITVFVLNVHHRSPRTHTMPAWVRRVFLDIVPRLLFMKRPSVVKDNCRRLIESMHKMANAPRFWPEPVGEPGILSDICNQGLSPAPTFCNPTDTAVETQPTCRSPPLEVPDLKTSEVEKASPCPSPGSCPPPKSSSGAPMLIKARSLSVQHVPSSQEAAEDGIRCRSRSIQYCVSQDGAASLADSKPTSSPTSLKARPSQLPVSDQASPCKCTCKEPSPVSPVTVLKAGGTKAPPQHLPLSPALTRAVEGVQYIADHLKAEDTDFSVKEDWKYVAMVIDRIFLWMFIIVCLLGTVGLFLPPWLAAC
Chain of Neuronal acetylcholine receptor; alpha4/beta2 (Rattus norvegicus, UniProt P09483+P12390) (P12390 whole entry): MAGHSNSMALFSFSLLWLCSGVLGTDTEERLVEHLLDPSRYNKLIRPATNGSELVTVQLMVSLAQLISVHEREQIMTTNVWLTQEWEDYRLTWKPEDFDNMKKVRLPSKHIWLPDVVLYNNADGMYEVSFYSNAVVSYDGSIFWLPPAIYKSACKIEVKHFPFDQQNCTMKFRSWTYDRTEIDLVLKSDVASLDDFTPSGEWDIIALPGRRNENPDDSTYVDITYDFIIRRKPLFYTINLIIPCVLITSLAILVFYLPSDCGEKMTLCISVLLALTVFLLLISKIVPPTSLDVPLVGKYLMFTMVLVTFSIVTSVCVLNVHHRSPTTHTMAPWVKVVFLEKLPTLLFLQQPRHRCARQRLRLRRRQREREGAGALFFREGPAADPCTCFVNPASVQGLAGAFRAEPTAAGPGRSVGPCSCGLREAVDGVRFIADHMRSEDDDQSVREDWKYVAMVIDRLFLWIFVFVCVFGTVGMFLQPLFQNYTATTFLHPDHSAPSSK
T2 sequence (P17787 whole entry, the tested form may be a part): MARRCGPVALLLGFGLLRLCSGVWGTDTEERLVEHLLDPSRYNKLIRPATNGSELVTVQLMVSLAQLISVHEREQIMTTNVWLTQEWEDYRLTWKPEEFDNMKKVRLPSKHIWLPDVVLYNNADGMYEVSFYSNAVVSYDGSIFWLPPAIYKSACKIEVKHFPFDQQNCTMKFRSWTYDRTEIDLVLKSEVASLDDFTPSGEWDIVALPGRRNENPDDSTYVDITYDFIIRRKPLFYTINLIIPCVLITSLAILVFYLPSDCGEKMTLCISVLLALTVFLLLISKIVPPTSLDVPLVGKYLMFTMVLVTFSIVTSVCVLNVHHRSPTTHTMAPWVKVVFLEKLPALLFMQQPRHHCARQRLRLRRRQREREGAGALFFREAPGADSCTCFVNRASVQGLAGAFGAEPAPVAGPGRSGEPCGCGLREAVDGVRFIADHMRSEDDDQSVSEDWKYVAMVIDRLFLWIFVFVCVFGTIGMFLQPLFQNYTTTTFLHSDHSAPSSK
T2 sequence (P43681 whole entry, the tested form may be a part): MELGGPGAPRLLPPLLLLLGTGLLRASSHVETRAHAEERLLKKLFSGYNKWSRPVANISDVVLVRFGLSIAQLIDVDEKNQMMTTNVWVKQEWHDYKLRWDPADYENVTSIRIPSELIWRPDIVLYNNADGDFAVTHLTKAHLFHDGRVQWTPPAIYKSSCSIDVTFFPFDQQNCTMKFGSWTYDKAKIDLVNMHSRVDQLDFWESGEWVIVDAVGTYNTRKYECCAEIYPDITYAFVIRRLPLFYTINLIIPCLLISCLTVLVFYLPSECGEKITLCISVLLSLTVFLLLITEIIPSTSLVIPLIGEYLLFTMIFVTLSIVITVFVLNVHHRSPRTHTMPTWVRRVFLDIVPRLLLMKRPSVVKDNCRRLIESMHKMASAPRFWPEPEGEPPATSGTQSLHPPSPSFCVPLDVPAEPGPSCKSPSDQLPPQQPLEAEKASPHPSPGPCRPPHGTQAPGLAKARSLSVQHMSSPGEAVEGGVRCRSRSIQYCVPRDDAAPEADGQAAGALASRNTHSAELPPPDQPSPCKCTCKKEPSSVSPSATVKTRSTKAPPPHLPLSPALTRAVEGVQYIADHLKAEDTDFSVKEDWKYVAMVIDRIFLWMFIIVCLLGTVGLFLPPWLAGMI
T1 sequence (P30926 whole entry): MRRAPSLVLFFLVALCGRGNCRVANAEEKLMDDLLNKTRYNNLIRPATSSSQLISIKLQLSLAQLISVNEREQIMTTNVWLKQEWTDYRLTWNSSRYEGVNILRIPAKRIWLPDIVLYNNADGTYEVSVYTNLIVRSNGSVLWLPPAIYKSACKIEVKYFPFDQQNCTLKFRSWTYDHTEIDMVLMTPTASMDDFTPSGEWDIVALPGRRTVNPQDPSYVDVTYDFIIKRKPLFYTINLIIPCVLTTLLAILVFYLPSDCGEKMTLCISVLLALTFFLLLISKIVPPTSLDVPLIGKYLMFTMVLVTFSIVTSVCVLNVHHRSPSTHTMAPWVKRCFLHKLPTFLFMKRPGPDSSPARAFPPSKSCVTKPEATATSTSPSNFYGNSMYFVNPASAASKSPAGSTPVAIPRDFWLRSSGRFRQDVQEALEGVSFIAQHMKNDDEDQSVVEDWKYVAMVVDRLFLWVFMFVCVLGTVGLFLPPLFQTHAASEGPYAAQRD
T1 sequence (P32297 whole entry): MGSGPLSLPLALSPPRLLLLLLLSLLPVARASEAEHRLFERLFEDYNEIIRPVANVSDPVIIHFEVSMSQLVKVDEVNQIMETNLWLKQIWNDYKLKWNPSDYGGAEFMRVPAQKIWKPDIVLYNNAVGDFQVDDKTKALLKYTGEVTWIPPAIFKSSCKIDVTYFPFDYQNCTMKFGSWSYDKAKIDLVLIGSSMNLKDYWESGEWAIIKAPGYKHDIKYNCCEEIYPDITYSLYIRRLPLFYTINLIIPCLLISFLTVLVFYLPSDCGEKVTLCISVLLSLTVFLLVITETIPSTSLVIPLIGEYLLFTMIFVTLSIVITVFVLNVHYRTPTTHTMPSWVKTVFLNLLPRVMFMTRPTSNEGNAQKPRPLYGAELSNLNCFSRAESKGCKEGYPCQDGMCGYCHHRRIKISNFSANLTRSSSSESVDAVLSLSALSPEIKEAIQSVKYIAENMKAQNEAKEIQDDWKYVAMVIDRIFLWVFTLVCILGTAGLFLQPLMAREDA

The first assay has as its target T1, Neuronal acetylcholine receptor; alpha3/beta4 (Homo sapiens, UniProt P30926+P32297). Nature of the assay: Antagonist activity at human alpha3beta4 transfected in rat GH4-C1 cells assessed as inhibition of ACh-induced response at holding potential of -70 mV by whole cell patch clamp electrophysiology method. Type of assay: cell-based. On the technique in general: Patch clamp records ionic current or voltage across a cell membrane.
Turning to `CN1CCC[C@H]1[C@H]1COc2c(N)cccc2O1`, the IC50 (in general, the concentration at which inhibition is half-maximal) stood at 54.6 µM.

The next assay concerns the target T1, Neuronal acetylcholine receptor; alpha3/beta4. Kind of assay: Displacement of [3H]-epibatidine from human alpha3beta4 transfected in HEK293 cell membranes preincubated for 5 mins followed by [3H]-epibatidine addition and measured after overnight incubation by liquid scintillation beta counter analysis. Set-up: species or system Membrane. Put shortly:
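Membranes (rat cerebral cortex for α4β2; HEK cells stably transfected with human α3β4) were pre-exposed to rising compound concentrations for 5 min. They were then incubated overnight at 4 °C with [3H]epibatidine (0.1 nM for α4β2, 0.25 nM for α3β4). Samples were filtered on PEI-soaked GFC filters and counted by β scintillation. Nonspecific binding was set with 100 nM epibatidine.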
In general terms: Displacement assays read how much labelled ligand stays bound in the presence of the test substance.
Regarding `CN1CCC[C@H]1[C@@H]1COc2c(O)cccc2O1`, the affinity, expressed as Ki, was 3.9 µM.
Still for that read-out and setting: then `CN1CCC[C@H]1[C@@H]1COc2ccc(N)cc2O1`, with 0.019 µM; and `CN1CCC[C@H]1[C@@H]1COc2c(cccc2-c2ccccc2)O1`, with 2.7 µM; and `CN1CCC[C@H]1[C@@H]1COc2c(cccc2[N+](=O)[O-])O1`, with 1.1 µM.
In the case of `CN(C)c1ccc2c(c1)O[C@H]([C@@H]1CCCN1C)CO2`, the inhibition constant (Ki) (commonly the dissociation constant of the complex between target and ligand, obtained from inhibition or displacement) was found to be 2.2 µM. This Ki is about 2-fold higher than that of the compound before.
Take `CN1CCC[C@H]1[C@H]1COc2ccc([N+](=O)[O-])cc2O1`: the Ki is 2.1 µM.
`CN1CCC[C@H]1[C@H]1COc2cc(O)ccc2O1` showed a Ki of 6 µM.
As to `CN1CCC[C@H]1[C@H]1COc2cc(N)ccc2O1`, the Ki turned out to be 8.6 µM.
The same measure, in the same setting: the figure for `CN1CCC[C@H]1[C@@H]1COc2ccc([N+](=O)[O-])cc2O1` is 4.5 µM.
On to `CN1CCC[C@H]1[C@H]1COc2c(N)cccc2O1`, for which the Ki came to 13 µM.
As to `CN1CCC[C@H]1[C@@H]1COc2cc(-c3ccccc3)ccc2O1`, affinity was put at a Ki of 5.4 µM. Against the preceding compound, the Ki is about 2.4-fold lower.
`CN1CCC[C@H]1[C@@H]1COc2cc(N)ccc2O1` had an inhibition constant Ki of 3.5 µM.
Turning to `CN1CCC[C@H]1[C@H]1COc2cc([N+](=O)[O-])ccc2O1`, the Ki was determined as 4.8 µM.
For the compound `CC(=O)Nc1ccc2c(c1)O[C@@H]([C@@H]1CCCN1C)CO2`, affinity was put at a Ki of 8.7 µM.

Another assay has as its target T2, Neuronal acetylcholine receptor; alpha4/beta2 (Homo sapiens, UniProt P17787+P43681). Nature of the assay: Partial agonist activity at human alpha4beta2 transfected in rat GH4-C1 cells at holding potential of -70 mV by whole cell patch clamp electrophysiology method. Type of assay: cell-based. In outline:
(§1)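 GH4C1 cells were transiently transfected by magnetofection with 0.5 μg of each human subunit cDNA (wild-type or S108A α4β2; α3β4). Whole-cell currents were recorded in HEPES-buffered saline at pH 7.3, with CsCl/BAPTA pipettes and fast perfusion of agonist. Concentrations were applied sequentially, and peak currents were normalized to 100 μM ACh on the same cell. EC50, Imax and Hill coefficient came from a Hill-equation fit.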
With `CN1CCC[C@H]1[C@@H]1COc2ccc(N)cc2O1`, the concentration for a half-maximal effect (EC50) (commonly the concentration that produces a half-maximal response) worked out at 14 µM.
With `CN1CCC[C@H]1[C@H]1COc2c(N)cccc2O1`, a half-maximal response (EC50) required 0.005 µM.

The target of the next assay is Neuronal acetylcholine receptor subunit alpha-7 (Rattus norvegicus, UniProt Q05941). Nature of the assay: Displacement of [125I]alpha-bungarotoxin from alpha7nAChR in rat hippocampus membranes preincubated for 5 mins followed by [125I]alpha-bungarotoxin addition and measured after overnight incubation by liquid scintillation beta counter analysis. Type of assay: cell membranes, Membrane.
Chain of Neuronal acetylcholine receptor subunit alpha-7 (Q05941 whole entry): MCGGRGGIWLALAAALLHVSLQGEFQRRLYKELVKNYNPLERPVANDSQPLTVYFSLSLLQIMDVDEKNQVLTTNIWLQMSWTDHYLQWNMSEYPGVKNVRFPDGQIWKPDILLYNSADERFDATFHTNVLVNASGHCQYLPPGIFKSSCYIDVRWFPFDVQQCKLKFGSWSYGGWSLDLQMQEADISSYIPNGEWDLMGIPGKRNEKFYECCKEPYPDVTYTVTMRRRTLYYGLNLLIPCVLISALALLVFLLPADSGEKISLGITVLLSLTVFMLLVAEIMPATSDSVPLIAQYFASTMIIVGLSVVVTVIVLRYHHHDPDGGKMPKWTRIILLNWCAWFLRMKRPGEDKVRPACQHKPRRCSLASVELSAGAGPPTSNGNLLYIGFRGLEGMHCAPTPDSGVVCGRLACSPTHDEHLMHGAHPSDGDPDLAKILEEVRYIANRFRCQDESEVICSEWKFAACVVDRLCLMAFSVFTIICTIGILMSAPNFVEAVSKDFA
In turn, `CN1CCC[C@H]1[C@@H]1COc2ccc(N)cc2O1` gave a Ki of 2.6 µM.
`CN1CCC[C@H]1[C@@H]1COc2c(cccc2-c2ccccc2)O1` came in with an inhibition constant Ki of 45.5 µM.
On the same count and under the same terms, the figure for `CN1CCC[C@H]1[C@H]1COc2ccc([N+](=O)[O-])cc2O1` is 42.2 µM; for `CN1CCC[C@H]1[C@H]1COc2cc(O)ccc2O1` it is 10.5 µM; for `CN1CCC[C@H]1[C@H]1COc2cc(N)ccc2O1` it is > 10 µM.
`CN1CCC[C@H]1[C@@H]1COc2ccc([N+](=O)[O-])cc2O1` came in with an inhibitory constant (Ki) of 10.4 µM.
The same measure, in the same setting: then `CN1CCC[C@H]1[C@H]1COc2c(N)cccc2O1`, with 44.5 µM; and `CN1CCC[C@H]1[C@@H]1COc2cc(-c3ccccc3)ccc2O1`, with 8.1 µM; and `CN1CCC[C@H]1[C@H]1COc2cc([N+](=O)[O-])ccc2O1`, with 13.5 µM.

A further assay addresses T2, Neuronal acetylcholine receptor; alpha4/beta2. Nature of the assay: Partial agonist activity at wild type human alpha4beta2 transfected in rat GH4-C1 cells assessed as maximum response at holding potential of -70 mV by whole cell patch clamp electrophysiology method relative to ACh. Type of assay: cell-based. Put shortly: as §1
For `CN1CCC[C@H]1[C@H]1COc2c(N)cccc2O1`, the Imax came to 31%.

Another assay relates to GH4-C1. Nature of the assay: Agonist activity at human alpha4beta2 S108A mutant transfected in rat GH4-C1 cells assessed as maximum response at holding potential of -70 mV by whole cell patch clamp electrophysiology method relative to ACh. Type of assay: cell-based. In outline:
as §1
For the compound `CN1CCC[C@H]1[C@H]1COc2c(N)cccc2O1`, the Imax was 31%.

The next assay concerns the target T1, Neuronal acetylcholine receptor; alpha3/beta4. Nature of the assay: Partial agonist activity at human alpha3beta4 transfected in rat GH4-C1 cells at holding potential of -70 mV by whole cell patch clamp electrophysiology method. In kind it is cell-based. Put shortly: as §1
`CN1CCC[C@H]1[C@@H]1COc2ccc(N)cc2O1` gave a 50% effective concentration (EC50) of 19 µM. This counts as double-digit micromolar.
As to `CN1CCC[C@H]1[C@H]1COc2c(N)cccc2O1`, a half-maximal effect (EC50) was put at 8.7 µM. Against the preceding compound, the EC50 is about 2.2-fold lower.

System in the next assay: not listed separately
Kind of assay: Selectivity index, ratio of Ki for displacement of [3H]-Epibatidine from wild type human alpha4beta2 nAChR transfected in Hela cell membrane to Ki for displacement of [3H]-Epibatidine from human alpha4beta2 nAChR S108A mutant transfected in Hela cell membrane. In kind it is cell membranes. In outline:
(§2)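 HeLa cells were transiently transfected (JetPEI) with 7.5 μg each of α4 and β2 (wild-type or mutant) cDNA and harvested after 24 h. Membranes were pre-exposed to compounds for 5 min, then incubated overnight at 4 °C with 0.1 nM [3H]epibatidine, filtered and counted by β scintillation. Ki came from the Cheng–Prusoff equation, three independent experiments in duplicate.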
With `CN1CCC[C@H]1[C@@H]1COc2ccc(N)cc2O1`, the Ratio Ki came to 7.7.
On to `CN1CCC[C@H]1[C@H]1COc2c(N)cccc2O1`, for which the Ratio Ki is 2.4.

System in a further assay: not listed separately
Kind of assay: Displacement of [3H]-epibatidine from human alpha4beta2 nAChR S108A mutant transfected in human Hela cell membranes preincubated for 5 mins followed by [3H]-Epibatidine addition and measured after overnight incubation by liquid scintillation beta counter analysis. In outline:
as §2
As to `CN1CCC[C@H]1[C@@H]1COc2ccc(N)cc2O1`, the inhibition constant Ki amounted to 0.006 µM. That is a single-digit nanomolar value.
Compound `CN1CCC[C@H]1[C@H]1COc2c(N)cccc2O1` returned a Ki of 0.156 µM. Against the preceding compound, the Ki is about 26-fold higher.

System in the next assay: not listed separately
Kind of assay: Agonist activity at human alpha4beta2 S108A mutant transfected in rat GH4-C1 cells at holding potential of -70 mV by whole cell patch clamp electrophysiology method. Type of assay: cell-based. In outline: as §1
`CN1CCC[C@H]1[C@H]1COc2c(N)cccc2O1` returned a concentration for a half-maximal effect (EC50) of 2.4 µM.

Another assay concerns the target T2, Neuronal acetylcholine receptor; alpha4/beta2. Nature of the assay: Agonist activity at wild type human alpha4beta2 transfected in rat GH4-C1 cells at holding potential of -70 mV by whole cell patch clamp electrophysiology method. Type of assay: cell-based. In outline:
as §1
In turn, `CN1CCC[C@H]1[C@H]1COc2c(N)cccc2O1` displayed a 50% effective concentration (EC50) of 2.4 µM. In other words, the single-digit micromolar range.

For the next assay, the target named is Neuronal acetylcholine receptor; alpha4/beta2 (Rattus norvegicus, UniProt P09483+P12390). Nature of the assay: Displacement of [3H]-Epibatidine from alpha4beta2 nAChR in rat cerebral cortex membrane preincubated for 5 mins followed by [3H]-Epibatidine addition and measured after overnight incubation by liquid scintillation beta counter analysis. Type of assay: cell membranes. In outline:
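Membranes (rat cerebral cortex for α4β2; HEK cells stably transfected with human α3β4) were pre-exposed to rising compound concentrations for 5 min. Samples were filtered on PEI-soaked GFC filters and counted by β scintillation. Nonspecific binding was set with 100 nM epibatidine.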
For the compound `CN1CCC[C@H]1[C@@H]1COc2c(O)cccc2O1`, the Ki came out at 0.55 µM.
Compound `CN1CCC[C@H]1[C@@H]1COc2ccc(N)cc2O1` yielded a Ki of 0.022 µM. Compared with the last compound, the Ki is about 25-fold lower.
For the compound `CN1CCC[C@H]1[C@@H]1COc2c(cccc2-c2ccccc2)O1`, the affinity corresponds to a Ki of 0.64 µM.
Compound `CN1CCC[C@H]1[C@@H]1COc2c(cccc2[N+](=O)[O-])O1` came in with a Ki of 12.2 µM.
`CN(C)c1ccc2c(c1)O[C@H]([C@@H]1CCCN1C)CO2` gave an inhibitory constant (Ki) of 147 µM.
For `CN1CCC[C@H]1[C@H]1COc2ccc([N+](=O)[O-])cc2O1`, the Ki came to 33 µM.
In turn, `CN1CCC[C@H]1[C@H]1COc2cc(O)ccc2O1` had an inhibition constant (Ki) of 71 µM. This Ki lies about 2.2-fold higher than the previous one.
In the case of `CN1CCC[C@H]1[C@H]1COc2cc(N)ccc2O1`, the Ki came to 74 µM. This Ki and that of the compound before are within 1.5-fold of each other.
For `CN1CCC[C@H]1[C@@H]1COc2ccc([N+](=O)[O-])cc2O1`, the affinity, expressed as Ki, was 14 µM.
Compound `CN1CCC[C@H]1[C@H]1COc2c(N)cccc2O1` displayed an inhibitory constant (Ki) of 0.131 µM.
`CN1CCC[C@H]1[C@@H]1COc2cc(-c3ccccc3)ccc2O1` returned an inhibition constant (Ki) of 59 µM.
Regarding `CN1CCC[C@H]1[C@@H]1COc2cc(N)ccc2O1`, the Ki came to 86 µM.
As to `CN1CCC[C@H]1[C@H]1COc2cc([N+](=O)[O-])ccc2O1`, the inhibitory constant (Ki) was > 100 µM.
`CC(=O)Nc1ccc2c(c1)O[C@@H]([C@@H]1CCCN1C)CO2` had a Ki of 46 µM. In other words, the double-digit micromolar range.

The next assay deals with T1, Neuronal acetylcholine receptor; alpha3/beta4. Nature of the assay: Partial agonist activity at human alpha3beta4 transfected in rat GH4-C1 cells assessed as maximum response at holding potential of -70 mV by whole cell patch clamp electrophysiology method relative to ACh. In kind it is cell-based. In outline:
as §1
`CN1CCC[C@H]1[C@@H]1COc2ccc(N)cc2O1`: the Imax turned out to be 24%.
The same measure, in the same setting: then `CN1CCC[C@H]1[C@H]1COc2c(N)cccc2O1`, with 38.2%.

The target in the next assay is T2, Neuronal acetylcholine receptor; alpha4/beta2. Nature of the assay: Partial agonist activity at human alpha4beta2 transfected in rat GH4-C1 cells assessed as maximum response at holding potential of -70 mV by whole cell patch clamp electrophysiology method relative to ACh. In kind it is cell-based. Put shortly: as §1
As to `CN1CCC[C@H]1[C@@H]1COc2ccc(N)cc2O1`, the Imax was found to be 36%.
Regarding `CN1CCC[C@H]1[C@H]1COc2c(N)cccc2O1`, the Imax turned out to be 21.8%.

Another assay has the same target. Kind of assay: Displacement of [3H]-epibatidine from wild type human alpha4beta2 nAChR transfected in human Hela cell membranes preincubated for 5 mins followed by [3H]-epibatidine addition and measured after overnight incubation by liquid scintillation beta counter analysis. Put shortly:
as §2
In turn, `CN1CCC[C@H]1[C@@H]1COc2ccc(N)cc2O1` had an inhibition constant (Ki) of 0.046 µM. This lies in the double-digit nanomolar range.
Compound `CN1CCC[C@H]1[C@H]1COc2c(N)cccc2O1` came in with an inhibition constant Ki of 0.373 µM.
